Test results from ChEMBL document CHEMBL5257147 (ACS Med Chem Lett, 2023).
Activity calls are given as the source filed them. The calls are words filed in the database; no cut-off is given here.

What was measured:
BaF3 [1] = assay: Cytotoxicity against mouse BaF3 cells expressing EGFR L858R/C797S mutant assessed as reduction in cell viability incubated for 96 hrs by CellTiter-Glo assay; type: functional, cell-based; settings: BaF3, 96 h
A-431 = assay: Cytotoxicity against human A-431 cells expressing wild type EGFR assessed as reduction in cell viability incubated for 96 hrs by CellTiter-Glo assay; type: functional, cell-based; settings: A-431, 96 h
[2] = molecular target: Epidermal growth factor receptor (Homo sapiens, UniProt P00533); assay: Inhibition of wild type EGFR (unknown origin) using TK-substrate preincubated with enzyme for 30 mins followed by substrate and ATP addition for 25 mins by HTRF assay
[3] = molecular target: Epidermal growth factor receptor (Homo sapiens, UniProt P00533, C797S/L858R); assay: Inhibition of EGFR L858R/C797S mutant (unknown origin) using TK-substrate preincubated with enzyme for 30 mins followed by substrate and ATP addition for 20 mins by HTRF assay
[4] = molecular target: Epidermal growth factor receptor (Homo sapiens, UniProt P00533, C797S/L858R/T790M); assay: Inhibition of EGFR L858R/T790M/C797S mutant (unknown origin) using TK-substrate preincubated with enzyme for 30 mins followed by substrate and ATP addition for 10 mins by HTRF assay
[5] = molecular target: Platelet-derived growth factor receptor alpha (Homo sapiens) (UniProt P16234); assay: Inhibition of GST-tagged human recombinant PDGFR-alpha (550 to 1089 residues) expressed in baculovirus expression system at 200 nM by Z'-lyte assay
[6] = molecular target: Tyrosine-protein kinase Fyn (Homo sapiens) (UniProt P06241); assay: Inhibition of His-tagged human recombinant FYN expressed in insect cells at 200 nM by Z'-lyte assay; settings: Insect cell
[7] = molecular target: Tyrosine-protein kinase Fes/Fps (Homo sapiens) (UniProt P07332); assay: Inhibition of His-tagged human recombinant FES expressed in baculovirus expression system at 200 nM by Z'-lyte assay
[8] = molecular target: Fibroblast growth factor receptor 2 (Homo sapiens) (UniProt P21802); assay: Inhibition of His-tagged human recombinant FGFR2 (403 to 822 residues) expressed in baculovirus expression system at 200 nM by Z'-lyte assay
[9] = Intrinsic clearance in mouse liver microsomes at 1 uM in presence of NADP measured per mg protein by LC-MS/MS analysis; type: ADME, Microsome; settings: read-out: CLH
[10] = molecular target: Platelet-derived growth factor receptor beta (Homo sapiens) (UniProt P09619); assay: Inhibition of His-tagged human recombinant PDGFR-beta (558 to 1106 residues) expressed in baculovirus expression system at 200 nM by Z'-lyte assay
[11] = molecular target: Tyrosine-protein kinase TXK (Homo sapiens) (UniProt P42681); assay: Inhibition of GST-tagged human recombinant TXK (260 to 527 residues) expressed in baculovirus expression system at 200 nM by Z'-lyte assay
[12] = molecular target: Vascular endothelial growth factor receptor 2 (Homo sapiens) (UniProt P35968); assay: Inhibition of His-tagged human recombinant VEGFR2 (789 to 1356 residues) expressed in insect cells at 200 nM by Z'-lyte assay; settings: Insect cell
Insect cell = assay: Inhibition of GST-tagged human recombinant VEGFR3 (800 to 1297 residues) Q890H/V1128L/H1146R mutant expressed in insect cells at 200 nM by Z'-lyte assay
[13] = molecular target: Tyrosine-protein kinase BTK (Homo sapiens) (UniProt Q06187); assay: Inhibition of His-tagged human recombinant BTK expressed in insect cells at 200 nM by Z'-lyte assay; settings: Insect cell
[14] = tested on: Epidermal growth factor receptor (Homo sapiens), P00533 [L858R,T790M]; assay: Inhibition of EGFR L858R/T790M mutant (unknown origin) using TK-substrate preincubated with enzyme for 30 mins followed by substrate and ATP addition for 20 mins by HTRF assay; settings: time 50.0 min
BaF3 [15] = assay: Cytotoxicity against mouse BaF3 cells expressing EGFR L858R/T790M/C797S mutant assessed as reduction in cell viability incubated for 96 hrs by CellTiter-Glo assay; type: functional, cell-based; settings: BaF3, 96 h
BaF3 [16] = assay: Cytotoxicity against mouse BaF3 cells expressing EGFR L858R mutant assessed as reduction in cell viability incubated for 96 hrs by CellTiter-Glo assay; type: functional, cell-based; settings: BaF3, 96 h
How it was run: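 Cell viability measured by CellTiter-Glo (CTG) luminescence. A431 cells are EGFR wild-type dependent. Ba/F3 cells are made dependent on EGFR-L858R or EGFR-L858R/C797S. Readout is an EC50 for loss of viability.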

[17] = molecular target: Epidermal growth factor receptor (Homo sapiens, UniProt P00533, L858R); assay: Inhibition of EGFR L858R mutant (unknown origin) using TK-substrate preincubated with enzyme for 30 mins followed by substrate and ATP addition for 15 mins by HTRF assay
[18] = molecular target: Tyrosine-protein kinase Lck (Homo sapiens) (UniProt P06239); assay: Inhibition of human LCK at 200 nM by Z'-lyte assay
[19] = molecular target: Tyrosine-protein kinase Lyn (Homo sapiens) (UniProt P07948); assay: Inhibition of human LYN at 200 nM by Z'-lyte assay
[20] = molecular target: Inactive tyrosine-protein kinase PEAK1 (Homo sapiens) (UniProt Q9H792); assay: Inhibition of human PEAK1 at 200 nM by Z'-lyte assay
[21] = molecular target: Tyrosine-protein kinase ABL1 (Homo sapiens) (UniProt P00519); assay: Inhibition of His-tagged human recombinant ABL1 expressed in insect cells at 200 nM by Z'-lyte assay; settings: Insect cell
[22] = molecular target: ALK tyrosine kinase receptor (Homo sapiens) (UniProt Q9UM73); assay: Inhibition of human ALK at 200 nM by Z'-lyte assay
[23] = molecular target: Tyrosine-protein kinase Blk (Homo sapiens) (UniProt P51451); assay: Inhibition of His-tagged human recombinant BLK expressed in insect cells at 200 nM by Z'-lyte assay; settings: Insect cell
[24] = molecular target: Tyrosine-protein kinase HCK (Homo sapiens) (UniProt P08631); assay: Inhibition of GST-tagged human recombinant HCK expressed in insect cells at 200 nM by Z'-lyte assay; settings: Insect cell

Chain of Epidermal growth factor receptor (Homo sapiens, UniProt P00533, C797S/L858R) (P00533 25-1210 C797S/L858R limits assumed): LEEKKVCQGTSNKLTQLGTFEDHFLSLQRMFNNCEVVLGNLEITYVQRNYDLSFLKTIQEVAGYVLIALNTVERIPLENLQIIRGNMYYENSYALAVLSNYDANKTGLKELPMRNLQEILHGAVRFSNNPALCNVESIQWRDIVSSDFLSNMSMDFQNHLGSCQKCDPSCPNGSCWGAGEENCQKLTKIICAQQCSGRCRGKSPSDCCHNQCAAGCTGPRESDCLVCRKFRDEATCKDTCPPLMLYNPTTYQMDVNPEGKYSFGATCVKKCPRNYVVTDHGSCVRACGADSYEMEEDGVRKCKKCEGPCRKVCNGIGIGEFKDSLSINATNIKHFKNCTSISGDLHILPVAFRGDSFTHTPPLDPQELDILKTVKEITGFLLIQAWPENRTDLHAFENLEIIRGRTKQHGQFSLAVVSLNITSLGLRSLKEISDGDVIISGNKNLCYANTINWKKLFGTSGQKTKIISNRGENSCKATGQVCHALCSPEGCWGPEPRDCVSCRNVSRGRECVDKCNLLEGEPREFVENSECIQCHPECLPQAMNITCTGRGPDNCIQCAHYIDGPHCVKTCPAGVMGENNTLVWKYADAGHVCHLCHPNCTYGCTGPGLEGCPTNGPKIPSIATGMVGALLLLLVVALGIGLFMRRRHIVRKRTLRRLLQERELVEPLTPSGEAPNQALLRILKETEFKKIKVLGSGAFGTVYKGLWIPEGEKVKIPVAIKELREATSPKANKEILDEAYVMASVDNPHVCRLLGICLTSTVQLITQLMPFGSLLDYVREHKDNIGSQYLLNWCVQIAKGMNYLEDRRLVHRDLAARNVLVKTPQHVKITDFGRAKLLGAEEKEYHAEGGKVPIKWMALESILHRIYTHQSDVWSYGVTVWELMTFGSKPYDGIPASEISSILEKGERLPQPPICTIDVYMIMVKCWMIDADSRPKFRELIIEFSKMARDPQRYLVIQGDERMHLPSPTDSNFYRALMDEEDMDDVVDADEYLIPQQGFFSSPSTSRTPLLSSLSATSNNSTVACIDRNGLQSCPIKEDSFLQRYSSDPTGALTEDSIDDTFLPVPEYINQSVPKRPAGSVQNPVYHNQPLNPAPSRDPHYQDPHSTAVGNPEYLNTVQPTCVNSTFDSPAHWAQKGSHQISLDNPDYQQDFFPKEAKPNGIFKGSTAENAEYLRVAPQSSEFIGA
Chain of Epidermal growth factor receptor (Homo sapiens, UniProt P00533, C797S/L858R/T790M) (P00533 25-1210 T790M/C797S/L858R limits assumed): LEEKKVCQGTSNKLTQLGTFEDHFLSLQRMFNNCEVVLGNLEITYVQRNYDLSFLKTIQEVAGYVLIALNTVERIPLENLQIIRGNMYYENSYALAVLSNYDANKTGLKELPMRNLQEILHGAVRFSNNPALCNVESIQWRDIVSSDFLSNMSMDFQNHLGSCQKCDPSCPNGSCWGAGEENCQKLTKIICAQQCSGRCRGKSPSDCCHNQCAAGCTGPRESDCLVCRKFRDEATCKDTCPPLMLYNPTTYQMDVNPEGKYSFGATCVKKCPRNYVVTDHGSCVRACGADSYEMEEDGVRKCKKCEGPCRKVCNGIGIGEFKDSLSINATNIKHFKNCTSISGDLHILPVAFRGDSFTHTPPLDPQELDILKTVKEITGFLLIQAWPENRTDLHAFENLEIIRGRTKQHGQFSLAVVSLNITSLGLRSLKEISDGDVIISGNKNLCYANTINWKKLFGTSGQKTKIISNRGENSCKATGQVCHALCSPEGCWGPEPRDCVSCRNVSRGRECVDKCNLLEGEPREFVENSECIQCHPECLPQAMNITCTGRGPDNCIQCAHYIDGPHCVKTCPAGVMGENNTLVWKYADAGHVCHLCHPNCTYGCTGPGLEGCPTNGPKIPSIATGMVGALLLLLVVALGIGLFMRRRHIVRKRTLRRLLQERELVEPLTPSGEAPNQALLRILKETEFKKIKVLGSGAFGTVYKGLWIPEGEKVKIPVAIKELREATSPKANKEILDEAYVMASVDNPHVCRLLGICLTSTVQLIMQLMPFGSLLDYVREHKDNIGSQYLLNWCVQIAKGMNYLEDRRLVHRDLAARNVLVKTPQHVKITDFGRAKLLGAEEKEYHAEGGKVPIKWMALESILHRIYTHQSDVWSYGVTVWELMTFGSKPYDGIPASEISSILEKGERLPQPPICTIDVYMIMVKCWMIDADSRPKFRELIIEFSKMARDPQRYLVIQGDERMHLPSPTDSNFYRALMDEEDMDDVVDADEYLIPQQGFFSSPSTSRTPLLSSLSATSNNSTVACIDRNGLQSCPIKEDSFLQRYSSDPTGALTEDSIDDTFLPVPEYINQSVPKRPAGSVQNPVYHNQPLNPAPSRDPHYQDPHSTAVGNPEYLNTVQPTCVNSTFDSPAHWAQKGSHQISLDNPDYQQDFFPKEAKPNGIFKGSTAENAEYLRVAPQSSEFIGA
Chain of Epidermal growth factor receptor (Homo sapiens, UniProt P00533) (P00533 whole entry): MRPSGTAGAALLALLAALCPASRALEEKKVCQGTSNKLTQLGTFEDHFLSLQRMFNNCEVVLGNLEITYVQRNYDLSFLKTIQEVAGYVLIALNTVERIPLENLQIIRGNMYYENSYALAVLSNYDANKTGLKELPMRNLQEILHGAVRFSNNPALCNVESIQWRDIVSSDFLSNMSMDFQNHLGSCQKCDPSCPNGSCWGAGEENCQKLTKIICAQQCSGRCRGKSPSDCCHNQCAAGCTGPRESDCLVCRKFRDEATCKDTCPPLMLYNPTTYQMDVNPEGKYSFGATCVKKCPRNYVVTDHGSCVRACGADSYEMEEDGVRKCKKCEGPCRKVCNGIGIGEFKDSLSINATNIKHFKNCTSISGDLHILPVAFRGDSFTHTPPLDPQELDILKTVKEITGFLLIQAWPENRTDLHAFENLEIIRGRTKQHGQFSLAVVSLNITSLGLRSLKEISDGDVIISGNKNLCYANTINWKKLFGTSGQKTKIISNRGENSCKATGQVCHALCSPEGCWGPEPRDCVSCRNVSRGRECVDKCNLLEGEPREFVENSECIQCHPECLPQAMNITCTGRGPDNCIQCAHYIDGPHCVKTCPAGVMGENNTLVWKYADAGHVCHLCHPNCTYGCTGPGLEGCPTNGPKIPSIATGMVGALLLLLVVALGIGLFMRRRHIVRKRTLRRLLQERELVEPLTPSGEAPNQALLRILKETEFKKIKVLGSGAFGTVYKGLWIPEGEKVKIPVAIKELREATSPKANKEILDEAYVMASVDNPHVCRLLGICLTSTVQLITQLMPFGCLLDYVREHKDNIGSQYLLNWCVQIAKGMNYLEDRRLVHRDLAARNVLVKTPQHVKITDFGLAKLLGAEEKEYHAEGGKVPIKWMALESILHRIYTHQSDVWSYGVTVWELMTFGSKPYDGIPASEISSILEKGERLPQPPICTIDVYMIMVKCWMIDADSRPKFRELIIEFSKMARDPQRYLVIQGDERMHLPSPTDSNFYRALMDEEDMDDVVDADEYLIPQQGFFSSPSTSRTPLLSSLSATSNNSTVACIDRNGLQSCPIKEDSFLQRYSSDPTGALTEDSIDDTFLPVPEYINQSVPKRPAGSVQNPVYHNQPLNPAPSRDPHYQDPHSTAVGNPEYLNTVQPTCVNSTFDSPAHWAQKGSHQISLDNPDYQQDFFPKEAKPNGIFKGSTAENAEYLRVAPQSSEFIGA
Chain of Epidermal growth factor receptor (Homo sapiens, UniProt P00533, L858R) (P00533 25-1210 L858R limits assumed): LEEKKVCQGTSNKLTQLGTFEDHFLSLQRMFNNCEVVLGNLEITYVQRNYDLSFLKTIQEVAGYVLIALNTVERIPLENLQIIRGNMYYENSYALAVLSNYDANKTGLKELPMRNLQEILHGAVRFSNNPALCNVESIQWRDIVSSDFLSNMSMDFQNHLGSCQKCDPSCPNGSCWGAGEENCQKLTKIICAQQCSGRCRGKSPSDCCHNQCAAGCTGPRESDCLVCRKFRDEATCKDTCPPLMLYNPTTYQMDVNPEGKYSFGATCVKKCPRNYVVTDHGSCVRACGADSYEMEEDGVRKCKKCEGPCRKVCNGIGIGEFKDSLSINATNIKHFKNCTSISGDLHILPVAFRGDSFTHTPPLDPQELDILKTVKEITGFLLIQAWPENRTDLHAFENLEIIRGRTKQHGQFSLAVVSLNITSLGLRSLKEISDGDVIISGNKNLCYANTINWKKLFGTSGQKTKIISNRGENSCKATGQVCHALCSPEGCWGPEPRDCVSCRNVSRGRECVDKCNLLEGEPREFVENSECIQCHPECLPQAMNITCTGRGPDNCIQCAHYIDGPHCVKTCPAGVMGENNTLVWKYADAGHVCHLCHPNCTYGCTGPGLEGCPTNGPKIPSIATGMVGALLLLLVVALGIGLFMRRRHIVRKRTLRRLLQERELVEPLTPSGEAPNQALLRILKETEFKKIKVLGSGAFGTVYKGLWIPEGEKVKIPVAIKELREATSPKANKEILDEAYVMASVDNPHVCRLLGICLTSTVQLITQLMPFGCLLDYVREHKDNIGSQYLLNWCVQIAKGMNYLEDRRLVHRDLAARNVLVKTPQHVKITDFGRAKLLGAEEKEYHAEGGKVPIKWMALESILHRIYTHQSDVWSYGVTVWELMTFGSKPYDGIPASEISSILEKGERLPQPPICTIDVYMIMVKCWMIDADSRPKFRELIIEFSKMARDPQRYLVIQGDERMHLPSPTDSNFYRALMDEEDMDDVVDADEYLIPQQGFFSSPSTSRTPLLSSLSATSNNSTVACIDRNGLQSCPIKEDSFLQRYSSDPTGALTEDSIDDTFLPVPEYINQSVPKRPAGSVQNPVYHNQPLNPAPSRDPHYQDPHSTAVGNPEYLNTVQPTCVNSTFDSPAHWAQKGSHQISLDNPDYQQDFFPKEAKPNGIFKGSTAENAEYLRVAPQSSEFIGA

SMILES	IC50 [2] [nM]	IC50 [3] [nM]	IC50 [4] [nM]	EC50 (BaF3 [1]) [nM]	EC50 (A-431) [nM]	EC50 (BaF3 [16]) [nM]	other results
COc1cc(N2CCN(C)CC2)ccc1Nc1ncc(C(=O)Oc2ccc(F)cc2)c(-c2cn(C)c3ccccc23)n1				227	1410		
COc1cc(N2CCC(N3CCN(C)CC3)CC2)ccc1Nc1ncc(Cl)c(Nc2ccccc2P(C)(C)=O)n1 [BRIGATINIB]				295	936		
C=CC(=O)Nc1cc(Nc2nccc(-c3cn(C)c4ccccc34)n2)c(OC)cc1N(C)CCN(C)C [OSIMERTINIB]				2960	[…]	6	microsomal CLint at 1 µM [9]: 81 µL/min/mg
CCOC(=O)c1cnc(Nc2ccc(N3CCN(C)CC3)cc2OC)nc1-c1cn(C)c2ccccc12	5.2	17		1880		1900	IC50 [17]: 0.68 nM
COc1cc(N2CCN(C)CC2)ccc1Nc1ncc(C(=O)Oc2ccccc2)c(-c2cn(C)c3ccccc23)n1	0.053	0.064	8.8	94	2610		
COc1cc(N2CCN(C)CC2)ccc1Nc1nccc(-c2cn(C)c3ccccc23)n1	34	125		2060		3630	IC50 [17]: 5.4 nM
COc1cc(N2CCN(C)CC2)ccc1Nc1ncc(C(=O)OC(C)C)c(-c2cn(C)c3ccccc23)n1				615	7960	605	
C=CC(=O)Nc1cc(Nc2ncc(C(=O)OC(C)C)c(-c3cn(C)c4ccccc34)n2)c(OC)cc1N(C)CCN(C)C [MOBOCERTINIB]	0.025	25	364	2710	1680	1.1	IC50 [17]: 0.01 nM; microsomal CLint at 1 µM [9]: 149 µL/min/mg

The next lines start with results.

IC50 [2] [nM]	IC50 [3] [nM]	IC50 [4] [nM]	SMILES	EC50 (BaF3 [1]) [nM]	EC50 (A-431) [nM]	EC50 (BaF3 [16]) [nM]	other results
0.4	0.42	19	COc1cc(N2CCC(N(C)C)CC2)ccc1Nc1ncc(C(=O)OC(C)C)c(-c2cn(C)c3ccccc23)n1	202	3670		
0.008	0.02	0.64	COc1cc(N2CCC(N(C)C)CC2)ccc1Nc1ncc(C(=O)Oc2ccccc2)c(-c2c[nH]c3ccccc23)n1	7.1	1840		inhibition [5]: > 40%; inhibition [6]: > 40%; inhibition [7]: > 40%; inhibition [8]: > 40%; microsomal CLint at 1 µM [9]: 55 µL/min/mg; inhibition [10]: > 40%; inhibition [11]: > 40%; inhibition [12]: > 40%; inhibition (Insect cell): > 40%; inhibition [13]: Active; inhibition [14]: Active; EC50 (BaF3 [15]): 470 nM
0.86	3	78	COc1cc(N2CCC(N(C)C)CC2)ccc1Nc1ncc(C(=O)OC(C)C)c(-c2cn(C(C)=O)c3ccccc23)n1	220	3920		
0.35	0.56	12	COc1cc(N2CCC(N)CC2)ccc1Nc1ncc(C(=O)OC(C)C)c(-c2cn(C)c3ccccc23)n1	354	4020		
0.16	0.32	15	COc1cc(N2CCC(N(C)C)CC2)ccc1Nc1ncc(C(=O)OC(C)C)c(-c2c[nH]c3ccccc23)n1	111	3890		inhibition [18]: > 40%; inhibition [19]: > 40%; inhibition [20]: > 40%; microsomal CLint at 1 µM [9]: 49 µL/min/mg; inhibition [21]: > 40%; inhibition [22]: > 40%; inhibition [23]: > 40%; inhibition [24]: > 40%
23	73		COC(=O)c1cnc(Nc2ccc(N3CCN(C)CC3)cc2OC)nc1-c1cn(C)c2ccccc12	3750		3340	IC50 [17]: 3.4 nM
